Reference: ChEMBL document CHEMBL4368943 (J Med Chem, 2019)
pIC50: −log10 of the molar value. Calls of active or inactive are those of the source. The rule behind the calls is not given here.

How the values were obtained:
[1] = target: T1, von Hippel-Lindau disease tumor suppressor/Estrogen receptor/Cullin-2 (Homo sapiens, UniProt P03372+P40337+Q13617); experiment: Protac activity against VHL/cullin2/ERalpha in human MCF7 cells assessed as ERalpha degradation by measuring ER protein/GADPH ratio at 1 nM after 4 hrs by Western blot analysis relative to control; type: cell-based
Outline: (§1)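 MCF-7 cells (DMEM, 10% FBS, passages 3−8) exposed 4 h. Lysed in RIPA with protease inhibitors; equal protein on 10% SDS-PAGE, PVDF, anti-ERα blot. Membranes stripped and reprobed for GAPDH. ERα/GAPDH ratio normalized to DMSO = 100; DC50 from densitometry of the dose series.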

MCF7 [2] = experiment: Inhibition of cell growth in human MCF7 cells after 4 days by wst-8-based colorimetric analysis; type: functional; details: MCF7, 96 h
Outline: (§2)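 Cells seeded at 1500/well overnight, then exposed to graded compound doses for 4 days. Growth read by colorimetric WST-8 assay. GI50 from fitted curves. MCF-7 cells were kept in DMEM, 10% FBS, passages 3−8; human mammary epithelial cells were run the same way.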

[3] = target: T1, von Hippel-Lindau disease tumor suppressor/Estrogen receptor/Cullin-2; experiment: Protac activity against VHL/cullin2/ERalpha in human MCF7 cells assessed as ERalpha degradation by measuring ER protein/GADPH ratio at 10 nM after 4 hrs by Western blot analysis relative to control; type: cell-based; outline: as §1
MCF7 [4] = experiment: Inhibition of cell growth in human MCF7 cells after 4 days by wst-8-based colorimetric analysis relative to control; type: functional; outline: as §2
[5] = target: T1, von Hippel-Lindau disease tumor suppressor/Estrogen receptor/Cullin-2; experiment: Protac activity against VHL/cullin2/ERalpha in human MCF7 cells assessed as ERalpha degradation by measuring ER protein/GADPH ratio at 100 nM after 4 hrs by Western blot analysis relative to control; type: cell-based; outline: as §1
MCF7 [6] = experiment: Antiproliferative activity against human MCF7 cells at 10 to 300 nM after 5 days by crystal violet staining based assay; type: functional, cell-based
Outline: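 MCF-7 cells in DMEM with 10% FBS and penicillin/streptomycin, passages 3−8, exposed to compounds at 10, 100 and 300 nM for 5 days, then fixed and stained with crystal violet.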

[7] = target: T1, von Hippel-Lindau disease tumor suppressor/Estrogen receptor/Cullin-2; experiment: Protac activity against VHL/cullin2/ERalpha in human MCF7 cells assessed as ERalpha degradation by measuring ER protein/GADPH ratio at 1000 nM after 4 hrs by Western blot analysis relative to control; type: cell-based; outline: as §1
[8] = target: T2, Protein cereblon/Estrogen receptor/Cullin-4A (Homo sapiens) (UniProt P03372+Q96SW2+Q13619); experiment: Protac activity against cereblon/cullin 4A/ERalpha in human MCF7 cells assessed as ERalpha degradation by measuring ER protein/GADPH ratio at 10 nM after 4 hrs by Western blot analysis relative to control; type: cell-based; outline: as §1
[9] = target: T2, Protein cereblon/Estrogen receptor/Cullin-4A (Homo sapiens); experiment: Protac activity against cereblon/cullin 4A/ERalpha in human MCF7 cells assessed as ERalpha degradation by measuring ER protein/GADPH ratio at 1 nM after 4 hrs by Western blot analysis relative to control; type: cell-based; outline: as §1
[10] = target: T2, Protein cereblon/Estrogen receptor/Cullin-4A (Homo sapiens); experiment: Protac activity against cereblon/cullin 4A/ERalpha in human MCF7 cells assessed as ERalpha degradation by measuring ER protein/GADPH ratio at 100 nM after 4 hrs by Western blot analysis relative to control; type: cell-based; outline: as §1
[11] = target: T2, Protein cereblon/Estrogen receptor/Cullin-4A (Homo sapiens); experiment: Protac activity against cereblon/cullin 4A/ERalpha in human MCF7 cells assessed as ERalpha degradation by measuring ER protein/GADPH ratio at 1000 nM after 4 hrs by Western blot analysis relative to control; type: cell-based; outline: as §1
[12] = Binding affinity to His-TEV-tagged VHL (54 to 213 residues) (unknown origin)/Elongin B (1 to 118 residues)/Elongin C (1 to 96 residues) expressed in Escherichia coli BL21(DE3) by FP assay; design: species or system Homo sapiens
Outline: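 Competitive FP. Tracer is a fluorescent VHL ligand (Kd 2.3 nM). VHL–ElonginB/C complex and tracer each at 5 nM final, preincubated. Compound in DMSO (5 µL into 95 µL) for 60 min at room temperature with shaking. Ex 485/em 530 nm. IC50 by nonlinear regression; Ki from probe KD and protein/probe concentrations. Duplicate, three independent experiments.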

T1 sequence (P03372 whole entry, looked up): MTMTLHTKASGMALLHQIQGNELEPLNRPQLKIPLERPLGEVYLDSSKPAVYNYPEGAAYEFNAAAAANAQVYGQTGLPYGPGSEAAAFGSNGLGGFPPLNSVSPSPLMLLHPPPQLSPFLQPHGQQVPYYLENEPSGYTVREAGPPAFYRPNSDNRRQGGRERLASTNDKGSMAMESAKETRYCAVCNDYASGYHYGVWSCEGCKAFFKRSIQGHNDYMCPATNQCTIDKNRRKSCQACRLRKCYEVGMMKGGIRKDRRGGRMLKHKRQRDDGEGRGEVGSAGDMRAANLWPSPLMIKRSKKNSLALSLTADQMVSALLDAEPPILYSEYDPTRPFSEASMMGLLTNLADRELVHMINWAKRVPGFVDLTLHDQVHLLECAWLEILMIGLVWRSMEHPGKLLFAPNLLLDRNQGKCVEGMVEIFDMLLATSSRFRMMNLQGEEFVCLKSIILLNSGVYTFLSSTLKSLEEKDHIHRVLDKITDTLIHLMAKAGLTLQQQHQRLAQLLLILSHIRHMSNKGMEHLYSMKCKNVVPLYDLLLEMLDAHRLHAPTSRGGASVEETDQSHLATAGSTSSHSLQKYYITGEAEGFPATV
T1 sequence (P40337 whole entry, looked up): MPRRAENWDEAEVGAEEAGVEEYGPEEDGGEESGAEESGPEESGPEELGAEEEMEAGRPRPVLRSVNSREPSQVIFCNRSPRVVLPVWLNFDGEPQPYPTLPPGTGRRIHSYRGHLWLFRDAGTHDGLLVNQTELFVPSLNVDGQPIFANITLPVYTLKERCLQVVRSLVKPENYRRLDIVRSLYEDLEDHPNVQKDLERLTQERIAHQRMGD
T1 sequence (Q13617 whole entry, looked up): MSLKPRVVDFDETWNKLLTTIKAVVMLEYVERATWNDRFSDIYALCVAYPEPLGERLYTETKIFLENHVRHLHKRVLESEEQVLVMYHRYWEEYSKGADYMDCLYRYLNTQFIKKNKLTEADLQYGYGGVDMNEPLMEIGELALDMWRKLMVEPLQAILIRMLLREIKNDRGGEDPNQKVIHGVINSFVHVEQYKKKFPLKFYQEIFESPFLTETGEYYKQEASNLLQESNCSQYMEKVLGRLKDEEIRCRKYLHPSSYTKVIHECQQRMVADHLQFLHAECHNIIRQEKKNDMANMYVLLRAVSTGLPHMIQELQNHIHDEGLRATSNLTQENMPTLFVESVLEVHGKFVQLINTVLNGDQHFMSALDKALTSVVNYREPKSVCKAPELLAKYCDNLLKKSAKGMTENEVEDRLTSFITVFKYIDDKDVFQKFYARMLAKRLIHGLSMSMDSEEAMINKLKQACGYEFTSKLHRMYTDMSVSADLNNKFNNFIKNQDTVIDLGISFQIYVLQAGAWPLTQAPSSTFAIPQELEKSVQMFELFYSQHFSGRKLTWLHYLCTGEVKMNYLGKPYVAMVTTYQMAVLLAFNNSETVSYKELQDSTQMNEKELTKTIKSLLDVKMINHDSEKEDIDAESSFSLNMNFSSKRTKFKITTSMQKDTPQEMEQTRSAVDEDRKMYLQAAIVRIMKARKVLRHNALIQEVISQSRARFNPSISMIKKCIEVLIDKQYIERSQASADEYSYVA
T2 sequence (P03372 whole entry, looked up): as the sequence (P03372 whole entry, looked up) above
T2 sequence (Q13619 whole entry, looked up): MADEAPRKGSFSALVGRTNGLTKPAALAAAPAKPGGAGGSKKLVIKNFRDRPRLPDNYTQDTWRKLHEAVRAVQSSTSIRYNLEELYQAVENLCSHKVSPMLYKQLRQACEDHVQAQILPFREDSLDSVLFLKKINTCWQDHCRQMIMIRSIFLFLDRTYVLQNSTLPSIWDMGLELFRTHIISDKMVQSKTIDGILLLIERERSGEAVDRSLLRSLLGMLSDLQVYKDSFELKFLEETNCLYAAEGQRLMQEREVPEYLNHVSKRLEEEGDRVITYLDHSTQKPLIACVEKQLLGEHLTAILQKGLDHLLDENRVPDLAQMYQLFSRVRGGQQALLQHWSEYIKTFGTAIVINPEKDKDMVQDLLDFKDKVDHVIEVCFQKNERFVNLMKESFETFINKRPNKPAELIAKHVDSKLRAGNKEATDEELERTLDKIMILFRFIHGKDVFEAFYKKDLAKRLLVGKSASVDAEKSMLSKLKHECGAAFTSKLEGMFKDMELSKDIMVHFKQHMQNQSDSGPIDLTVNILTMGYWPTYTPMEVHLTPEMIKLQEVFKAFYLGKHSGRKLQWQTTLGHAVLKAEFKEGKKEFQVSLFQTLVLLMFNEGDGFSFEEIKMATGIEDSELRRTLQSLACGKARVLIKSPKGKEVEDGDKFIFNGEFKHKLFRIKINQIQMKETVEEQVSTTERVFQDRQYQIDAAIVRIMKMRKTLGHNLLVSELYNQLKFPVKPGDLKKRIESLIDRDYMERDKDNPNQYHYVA
T2 sequence (Q96SW2 whole entry, looked up): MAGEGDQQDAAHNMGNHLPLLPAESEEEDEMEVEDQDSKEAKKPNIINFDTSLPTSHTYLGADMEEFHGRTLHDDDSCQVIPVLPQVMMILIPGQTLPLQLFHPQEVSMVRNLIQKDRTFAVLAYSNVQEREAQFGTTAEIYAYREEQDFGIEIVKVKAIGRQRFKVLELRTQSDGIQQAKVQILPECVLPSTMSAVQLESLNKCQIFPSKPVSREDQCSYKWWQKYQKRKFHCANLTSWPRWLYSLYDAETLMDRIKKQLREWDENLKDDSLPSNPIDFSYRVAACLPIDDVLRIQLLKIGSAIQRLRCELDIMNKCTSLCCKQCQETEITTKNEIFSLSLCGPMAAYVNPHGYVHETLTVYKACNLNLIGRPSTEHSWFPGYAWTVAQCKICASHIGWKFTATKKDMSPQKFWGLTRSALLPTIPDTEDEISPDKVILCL

## CCNCCc1ccc(CN(CC)c2cc(OC)ccc2[C@@H]2CCc3cc(O)ccc3C2)cc1 [ELACESTRANT]
[1]
  Ratio: 89
MCF7 [2]
  GI50: 0.028 nM
[3]
  Ratio: 171
MCF7 [4]
  Imax: 25.7%
[5]
  Ratio: 159

## O=C(c1ccc(OCCN2CCCCC2)cc1)c1c(-c2ccc(O)cc2)sc2cc(O)ccc12 [RALOXIFENE]
MCF7 [2]
  GI50: 0.079 nM
MCF7 [4]
  Imax: 34%
MCF7 [6]
  Activity: Active

## CCN(CCCCCCCC(=O)N[C@H](C(=O)N1C[C@H](O)C[C@H]1C(=O)N[C@@H](C)c1ccc(-c2scnc2C)cc1)C(C)(C)C)CCOc1ccc(C(=O)c2c(-c3ccc(O)cc3)sc3cc(O)ccc23)cc1
[1]
  Ratio: 21
[7]
  Ratio: 64
[3]
  Ratio: 0.4
[5]
  Ratio: 0.3

## CCN(CCCCCCC#Cc1cccc2c1CN(C1CCC(=O)NC1=O)C2=O)CCOc1ccc(C(=O)c2c(-c3ccc(O)cc3)sc3cc(O)ccc23)cc1 (configuration not stated)
[8]
  Ratio: 135
[9]
  Ratio: 143
[10]
  Ratio: 160
[11]
  Ratio: 174

## CCN(CCOCCOCCOCC#Cc1cccc2c1CN(C1CCC(=O)NC1=O)C2=O)CCOc1ccc(C(=O)c2c(-c3ccc(O)cc3)sc3cc(O)ccc23)cc1 (configuration not stated)
[8]
  Ratio: 149
[9]
  Ratio: 124
[10]
  Ratio: 146
[11]
  Ratio: 165

## C#Cc1ccc([C@H](C)NC(=O)[C@@H]2C[C@@H](O)CN2C(=O)[C@@H](NC(C)=O)C(C)(C)C)cc1
[12]
  pIC50: 6.06

## CC(=O)N[C@H](C(=O)N1C[C@H](O)C[C@H]1C(=O)N[C@@H](C)c1ccc(Cl)cc1)C(C)(C)C
[12]
  pIC50: 5.10
